In ChEMBL document CHEMBL4052814, “GNE-781, A Highly Advanced Potent and Selective Bromodomain Inhibitor of Cyclic Adenosine Monophosphate Response Element Binding Protein, Binding Protein (CBP)” (J Med Chem, 2017):
≈ marks a conversion by molar mass, not a printed value.

Experiments:
[1] = Oral bioavailability in cynomolgus monkey at 5 mg/kg by LC-MS/MS method; assay type: ADME, organism-based, Macaca fascicularis; details: in vivo
Method in brief: (§1)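 Non-naïve male cynomolgus monkeys, at least 2 years old, n = 3 per route. Given 1 mg/kg i.v. in EtOH/PEG400/water (20/15/65) or 5 mg/kg p.o. in 0.5% methylcellulose, 0.2% Tween 80; oral groups fasted. Plasma (K2EDTA) collected pre-dose to 24 h. Analysed by non-validated LC-MS/MS.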

[2] = tested on: Plasma; test: Drug uptake in plasma of C.B-17 SCID beige mouse xenografted with human MOLM16 cells at 3 to 30 mg/kg administered via oral gavage as bid for 21 days measured 2 to 24 hrs post last dose by LC-MS/MS method; assay type: ADME, organism-based; details: in vivo
[3] = target: Cytochrome P450 1A2 (Homo sapiens, UniProt P05177); test: Inhibition of CYP1A2 (unknown origin); assay type: ADME
Sequence of Cytochrome P450 1A2 (P05177 whole entry): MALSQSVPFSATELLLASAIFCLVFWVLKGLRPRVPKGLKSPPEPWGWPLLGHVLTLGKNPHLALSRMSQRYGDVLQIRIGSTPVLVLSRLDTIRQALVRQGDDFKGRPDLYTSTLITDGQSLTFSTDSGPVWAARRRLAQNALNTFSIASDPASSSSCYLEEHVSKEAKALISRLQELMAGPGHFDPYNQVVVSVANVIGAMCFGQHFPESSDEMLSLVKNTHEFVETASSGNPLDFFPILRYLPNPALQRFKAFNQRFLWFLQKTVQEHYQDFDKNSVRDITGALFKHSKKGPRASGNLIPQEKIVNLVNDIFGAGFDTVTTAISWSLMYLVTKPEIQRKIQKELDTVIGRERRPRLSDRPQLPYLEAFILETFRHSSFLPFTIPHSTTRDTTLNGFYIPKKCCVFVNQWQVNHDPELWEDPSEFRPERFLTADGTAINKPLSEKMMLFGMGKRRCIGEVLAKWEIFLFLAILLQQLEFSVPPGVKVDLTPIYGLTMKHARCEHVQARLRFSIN

[4] = target: Histone acetyltransferase KAT2A (Homo sapiens, UniProt Q92830); test: Displacement of biotinylated histone H3K14 peptide ligand from recombinant His-tagged human GCN5L2 measured after 10 mins by TR-FRET assay
Sequence of Histone acetyltransferase KAT2A (Q92830 whole entry): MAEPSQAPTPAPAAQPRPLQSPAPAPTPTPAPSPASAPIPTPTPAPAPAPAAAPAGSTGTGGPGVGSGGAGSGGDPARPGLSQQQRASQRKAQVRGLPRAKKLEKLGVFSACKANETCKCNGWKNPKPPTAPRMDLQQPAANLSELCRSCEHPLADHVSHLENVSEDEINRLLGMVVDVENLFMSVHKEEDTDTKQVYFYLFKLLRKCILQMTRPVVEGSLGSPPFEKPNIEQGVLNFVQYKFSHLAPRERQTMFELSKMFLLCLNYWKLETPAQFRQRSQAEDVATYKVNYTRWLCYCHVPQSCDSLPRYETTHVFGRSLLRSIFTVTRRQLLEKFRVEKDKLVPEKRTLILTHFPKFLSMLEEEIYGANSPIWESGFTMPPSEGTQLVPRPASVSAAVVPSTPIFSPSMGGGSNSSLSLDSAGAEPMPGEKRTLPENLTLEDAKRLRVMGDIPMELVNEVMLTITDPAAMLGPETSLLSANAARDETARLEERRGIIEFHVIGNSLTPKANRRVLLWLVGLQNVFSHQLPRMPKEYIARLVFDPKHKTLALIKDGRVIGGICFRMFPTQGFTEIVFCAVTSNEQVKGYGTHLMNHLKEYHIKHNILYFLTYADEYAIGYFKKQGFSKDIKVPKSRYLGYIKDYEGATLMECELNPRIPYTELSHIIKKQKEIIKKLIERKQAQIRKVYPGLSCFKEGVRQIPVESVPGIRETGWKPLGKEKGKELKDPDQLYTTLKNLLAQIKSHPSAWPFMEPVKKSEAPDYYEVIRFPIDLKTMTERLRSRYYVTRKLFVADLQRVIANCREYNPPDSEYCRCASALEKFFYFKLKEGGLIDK

[5] = AUClast in beagle dog at 1 mg/kg, iv or 5 mg/kg, po by LC-MS/MS method; assay type: ADME, organism-based, Canis lupus familiaris; details: in vivo
Method in brief: (§2)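 Non-naïve male beagle dogs, n = 3 per route. Dosed 1 mg/kg i.v. in EtOH/PEG400/water (20/15/65) or 5 mg/kg p.o. in 0.5% methylcellulose, 0.2% Tween 80; oral groups fasted overnight until 4 h post-dose. Peripheral blood taken pre-dose to 24 h and processed to K2EDTA plasma. Analysed by non-validated LC-MS/MS.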

[6] = species: Homo sapiens; test: Selectivity ratio of IC50 for human recombinant His-tagged BRD4 bromodomain-1 to IC50 for recombinant His-tagged human CBP […]
Method in brief: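 TR-FRET competition binding: recombinant His-tagged bromodomains bind a biotinylated small-molecule ligand, and competing compound lowers the signal. IC50s are geometric means of at least two determinations. Selectivity is BRD4(1) IC50 (nM) divided by CBP IC50 (nM).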

[7] = target: Cytochrome P450 2D6 (Homo sapiens, UniProt P10635); test: Inhibition of CYP2D6 (unknown origin); assay type: ADME
Sequence of Cytochrome P450 2D6 (P10635 whole entry): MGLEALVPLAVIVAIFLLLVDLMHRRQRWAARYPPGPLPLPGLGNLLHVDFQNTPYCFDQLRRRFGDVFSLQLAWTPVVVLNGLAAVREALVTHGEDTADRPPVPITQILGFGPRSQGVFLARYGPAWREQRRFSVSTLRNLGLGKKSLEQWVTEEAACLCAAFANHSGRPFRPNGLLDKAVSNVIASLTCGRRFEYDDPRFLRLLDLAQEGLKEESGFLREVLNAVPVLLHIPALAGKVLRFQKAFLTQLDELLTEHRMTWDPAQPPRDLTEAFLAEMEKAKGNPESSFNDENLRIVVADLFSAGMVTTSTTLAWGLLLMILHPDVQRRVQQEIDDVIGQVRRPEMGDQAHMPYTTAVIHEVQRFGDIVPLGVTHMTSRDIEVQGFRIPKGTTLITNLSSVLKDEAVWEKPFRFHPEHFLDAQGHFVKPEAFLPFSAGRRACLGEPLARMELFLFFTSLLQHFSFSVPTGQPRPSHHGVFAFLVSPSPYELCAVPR

[8] = Clearance in beagle dog at 1 mg/kg, iv or 5 mg/kg, po by LC-MS/MS method; assay type: ADME, organism-based, Canis lupus familiaris; details: in vivo; method in brief: as §2
[9] = Ratio of unbound concentration in rat brain to plasma at 250 mg/kg measured after 3 hrs postdose; assay type: ADME, organism-based; details: read-out: K(p,uu,brain)
[10] = tested on: Mus musculus; test: Toxicity in C.B-17 SCID beige mouse xenografted with human MOLM-16 cells assessed as decrease in body weight at 3 to 30 mg/kg administered via oral gavage as bid for 21 days measured during compound dosing; details: in vivo
[11] = Volume of distribution at steady state in CD-1 mouse at 1 mg/kg, iv or 5 mg/kg, po by LC-MS/MS method; assay type: ADME, organism-based; details: in vivo, read-out: Vdss
Method in brief: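 Female CD-1 mice, 6–9 weeks old, n=3 per route. Dosing was 1 mg/kg i.v. in PEG400/water 35/65 or 5 mg/kg p.o. in 0.5% methylcellulose/0.2% Tween 80. Serial tail-nick blood was taken to 24 h and diluted in EDTA water. Quantified by LC-MS/MS (MRM, positive ESI), LLOQ 0.002 μM.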

[12] = Half life in Sprague-Dawley rat at 1 mg/kg, iv or 5 mg/kg, po by LC-MS/MS method; assay type: ADME, organism-based; details: in vivo
Method in brief: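 Male Sprague-Dawley rats, 6–9 weeks, n = 3 per route. Dosed 1 mg/kg i.v. in PEG400/water (35/65) or 5 mg/kg p.o. in 0.5% methylcellulose, 0.2% Tween 80; oral groups fasted overnight until 4 h post-dose. Catheter blood sampled 0.033–24 h into K2EDTA and spun to plasma. Analysed by non-validated LC-MS/MS.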

[13] = target: Chromatin remodeling regulator CECR2 (Homo sapiens, UniProt Q9BXF3); test: Displacement of biotinylated histone H3K14 peptide ligand from human recombinant His-tagged CECR2 measured after 10 mins by TR-FRET assay
Sequence of Chromatin remodeling regulator CECR2 (Q9BXF3 whole entry): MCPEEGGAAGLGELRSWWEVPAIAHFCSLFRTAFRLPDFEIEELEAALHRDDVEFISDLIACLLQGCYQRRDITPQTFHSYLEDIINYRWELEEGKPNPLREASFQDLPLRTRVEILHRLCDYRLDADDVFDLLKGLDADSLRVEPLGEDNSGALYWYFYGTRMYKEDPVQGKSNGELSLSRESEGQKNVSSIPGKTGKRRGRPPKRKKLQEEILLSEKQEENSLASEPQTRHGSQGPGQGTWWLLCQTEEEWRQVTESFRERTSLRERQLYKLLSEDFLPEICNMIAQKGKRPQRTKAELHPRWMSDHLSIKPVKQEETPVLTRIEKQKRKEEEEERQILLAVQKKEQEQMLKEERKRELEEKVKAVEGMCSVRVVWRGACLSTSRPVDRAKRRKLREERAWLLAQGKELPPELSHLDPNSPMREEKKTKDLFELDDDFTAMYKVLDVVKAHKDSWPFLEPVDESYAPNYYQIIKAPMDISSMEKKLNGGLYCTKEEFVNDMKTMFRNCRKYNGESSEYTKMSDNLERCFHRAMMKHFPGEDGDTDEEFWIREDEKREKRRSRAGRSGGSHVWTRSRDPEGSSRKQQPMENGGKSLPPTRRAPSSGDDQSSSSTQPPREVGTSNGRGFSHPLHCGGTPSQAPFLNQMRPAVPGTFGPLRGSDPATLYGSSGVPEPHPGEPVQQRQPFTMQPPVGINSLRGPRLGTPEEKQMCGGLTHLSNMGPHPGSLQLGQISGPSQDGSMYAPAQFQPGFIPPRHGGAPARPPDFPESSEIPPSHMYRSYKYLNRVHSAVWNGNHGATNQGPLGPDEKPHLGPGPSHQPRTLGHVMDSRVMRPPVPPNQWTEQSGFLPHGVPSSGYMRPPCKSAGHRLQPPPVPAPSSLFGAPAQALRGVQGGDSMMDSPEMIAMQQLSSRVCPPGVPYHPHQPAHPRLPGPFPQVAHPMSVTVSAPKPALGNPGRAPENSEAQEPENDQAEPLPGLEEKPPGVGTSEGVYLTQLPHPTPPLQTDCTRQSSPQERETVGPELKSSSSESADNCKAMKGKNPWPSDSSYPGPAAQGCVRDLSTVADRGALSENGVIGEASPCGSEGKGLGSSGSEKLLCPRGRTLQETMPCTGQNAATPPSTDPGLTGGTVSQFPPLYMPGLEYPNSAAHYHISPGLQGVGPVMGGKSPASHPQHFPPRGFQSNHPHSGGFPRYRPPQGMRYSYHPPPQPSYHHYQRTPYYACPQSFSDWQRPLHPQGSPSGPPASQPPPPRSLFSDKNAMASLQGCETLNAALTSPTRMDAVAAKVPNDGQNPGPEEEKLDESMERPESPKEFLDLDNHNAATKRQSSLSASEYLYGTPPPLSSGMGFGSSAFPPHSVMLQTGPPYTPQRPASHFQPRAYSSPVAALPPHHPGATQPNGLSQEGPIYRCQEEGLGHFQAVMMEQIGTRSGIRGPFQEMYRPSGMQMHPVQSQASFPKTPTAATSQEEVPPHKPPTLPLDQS

[14] = Cmax in cynomolgus monkey at 1 mg/kg, iv or 5 mg/kg, po by LC-MS/MS method; assay type: ADME, organism-based, Macaca fascicularis; details: in vivo; method in brief: as §1
[15] = Cmax in CD-1 mouse at 1 mg/kg, iv or 5 mg/kg, po by LC-MS/MS method; assay type: ADME, organism-based; details: in vivo
Method in brief: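 Female CD-1 mice, 6–9 weeks, n = 3 per route. Dosed 1 mg/kg i.v. in PEG400/water (35/65) or 5 mg/kg p.o. as a suspension in 0.5% methylcellulose, 0.2% Tween 80. Serial tail-nick blood sampled to 24 h, diluted in EDTA-water. Parent drug measured by non-validated LC-MS/MS after acetonitrile precipitation with an indomethacin internal standard.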

[16] = tested on: Mus musculus; test: In vivo inhibition of CBP in human MOLM16 cells xenografted in C.B-17 SCID beige mouse assessed as suppression of MYC transcript levels at 30 mg/kg administered via oral gavage […] measured 2 hrs post last dose by real time-PCR method relative to control; assay type: functional
Method in brief: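 MOLM-16 subcutaneous xenografts in SCID beige mice received single oral doses of 3–30 mg/kg (n=3/group). Tumors were taken at time points from 2 to 24 h. MYC transcript was measured in tumor RNA by one-step TaqMan qRT-PCR with ACTB as housekeeping gene. Results are given relative to vehicle-treated animals by the comparative Ct method.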

[17] = target: Histone acetyltransferase p300 (Homo sapiens, UniProt Q09472); test: Displacement of biotinylated histone H3K14 peptide ligand from human recombinant His-tagged P300 measured after 10 mins by TR-FRET assay
[18] = target: Bromodomain-containing protein 9 (Homo sapiens, UniProt Q9H8M2); test: Displacement of biotinylated histone H3K14 peptide ligand from human recombinant His-tagged BRD9 measured after 10 mins by TR-FRET assay
Sequence of Bromodomain-containing protein 9 (Q9H8M2 whole entry): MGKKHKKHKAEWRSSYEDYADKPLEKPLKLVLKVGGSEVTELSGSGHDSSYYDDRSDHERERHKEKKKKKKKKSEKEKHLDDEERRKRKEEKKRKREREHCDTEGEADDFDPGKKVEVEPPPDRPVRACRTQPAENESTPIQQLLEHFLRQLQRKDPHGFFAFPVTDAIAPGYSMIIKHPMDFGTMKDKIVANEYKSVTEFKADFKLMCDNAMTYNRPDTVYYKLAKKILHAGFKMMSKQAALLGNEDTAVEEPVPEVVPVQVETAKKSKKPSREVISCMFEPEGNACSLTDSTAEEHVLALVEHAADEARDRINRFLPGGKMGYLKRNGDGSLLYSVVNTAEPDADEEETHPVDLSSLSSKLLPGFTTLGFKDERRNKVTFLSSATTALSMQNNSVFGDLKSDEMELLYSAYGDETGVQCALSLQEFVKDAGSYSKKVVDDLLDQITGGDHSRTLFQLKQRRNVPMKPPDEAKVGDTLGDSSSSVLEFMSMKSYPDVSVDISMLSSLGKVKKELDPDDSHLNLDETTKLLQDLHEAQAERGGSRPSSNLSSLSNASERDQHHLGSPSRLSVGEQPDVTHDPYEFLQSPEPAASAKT

[19] = Apparent permeability from apical side to basolateral side in MDCK cells at 10 uM measured after 180 mins by LC-MS/MS analysis; assay type: ADME, cell-based, Canis lupus familiaris; details: dog
[20] = Kinetic solubility of the compound in PBS at 200 uM at pH 7.4 after 24 hrs by LCMS-chemiluminescence nitrogen detection assay; assay type: physicochemical; details: read-out: Kinetic_solubility
Method in brief: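 A 10 mM DMSO stock was diluted into PBS pH 7.4 to give 200 µM compound in 2% DMSO. Samples were shaken for 24 h at room temperature at 1000 rpm, then filtered and diluted 2-fold. Each was injected twice into LCMS-CLND and quantified against a caffeine calibration curve with correction for nitrogen count.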

[21] = Half life in beagle dog at 1 mg/kg, iv or 5 mg/kg, po by LC-MS/MS method; assay type: ADME, organism-based, Canis lupus familiaris; details: in vivo; method in brief: as §2
[22] = target: T1, CREB-binding protein (Homo sapiens, UniProt Q92793); test: Inhibition of Halo-tagged histone H3.3 binding to NanoLuc luciferase conjugated human CBP expressed in HEK293 cells after overnight incubation by BRET assay; assay type: cell-based
[23] = target: T1, CREB-binding protein; test: Displacement of biotinylated histone H3K14 peptide ligand from human recombinant His-tagged CBP measured after 10 mins by TR-FRET assay

bioavailability [1] [%] | IC50 [4] [µM] | AUC(0-t) [5] [µM·h] | clearance [8] [mL/min/kg] | Kp uu at 3 h [9] | Vd [11] [L/kg] | half-life [12] [min] | IC50 [13] [µM] | Cmax [14] [nM] | Cmax [15] [µM] | IC50 [17] [nM] | IC50 [18] [µM] | Papp A→B at 3 h, 10 µM [19] [×10⁻⁶ cm/s] | solubility kinetic at 24 h, 200 µM [20] [µM] | half-life [21] [min] | Structure (SMILES) | Ratio IC50 [6] | further results
28 | > 20 | 44 | 4.8 | 0.02 | 0.6 | 222 | > 20 | 1900 | 23 | 1.2 | > 20 | 19 | 95 (≈ 49.9 µg/mL) | 282 | CNC(=O)N1CCc2c(c(N3CCCc4cc(-c5cnn(C)c5)c(C(F)F)cc43)nn2C2CCOCC2)C1 | 5420 | Drug uptake [2]: Active; IC50 [3]: > 10 µM; IC50 [7]: > 10 µM; %max [10]: 3.7%; Imax [16]: 88%
39 | > 20 | 31 | 4.6 | 0.43 | 0.81 | 39.6 | 14 | 1600 | 4.2 | 1.3 | > 20 | 15 | 76 (≈ 38.8 µg/mL) | 252 | CC(=O)N1CCc2c(c(N3CCCc4cc(-c5cnn(C)c5)c(C(F)F)cc43)nn2C2CCOCC2)C1 | 3820 | IC50 [22]: 12 nM; IC50 [23]: 1.1 nM
